According to the RNAGym collection of RNA variant scans (doi:10.1126/science.aae0568):
Fewer inactive variants are shown than the library holds.

B1: tRNA (parent)
chain: GUUCCGUUGGCGUAAUGGUAACGCGUCUCCCUCCUAAGGAGAAGACUGCGGGUUCGAGUCCCGUACGGAACG

Variants of: B1
Experiment: yeast fitness relative to wild type (ratio to wild type); higher = fitter; tRNA-Arg(CCU), competitive growth, 37 C, YPD
Procedure, shortened: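 A pool of Saccharomyces cerevisiae strains, each with a tRNA-Arg(CCU) gene variant at the native genomic locus, was competed in YPD at 37°C for 24 hours across six parallel replicates. The variants had been chemically synthesised at a 3% per-site mutation rate over 69 sites, and gene amplicons before and after competition were read by 100-nucleotide paired-end sequencing. Darwinian fitness relative to wild type rested on changes in genotype frequencies. Genotypes required ≥ 100 starting reads, and estimates < 0.5 were set to 0.5.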

| Variant | yeast fitness |
| --- | --- |
| GUUCCGUUGGUGUAAUGGUAACGCGUCUCCUUCCUAAGGAGAAGACCGCGGGUUCGAGUCCCGUACGGAACG [C11U C31U U47C] | 0.78 |
| GUUCCGUUGGCGUAAUGGUAACGCGUCUCCCUCCUAAGGAGAGGUCUACGGGUUCGAGUCCCGUACGGAACG [A43G A45U G48A] | 0.658 |
| GUUCCAUUGGCGUAAUGGUAACGCGUCUCCCUCCUAAGGAGAAGACUGCGGAUUCGAGUCCCGUACGGAACG [G6A G52A] | 0.677 |
| GUUCCGUUGGCGUAAUGGUAACGUGUCUCCCUUCUAAGGAGAACACUGCGGGUUCGAGUCCCGUACGGAACG [C24U C33U G44C] | 0.633 |
| GUACCGUUGGCGUAAUGGUAACGCAUCUCCCUCCUAAGGAGAAGACUGCGGGUUCGAAUCCCGUACGGAACG [U3A G25A G58A] | 0.782 |
| GUUCCGUUGGUGUAAUGGUAACGCGUCUCCCUCCUAAGGAGAAGAUUGCGGGUUCGAGUCCCGUACGGAGCG [C11U C46U A70G] | 0.786 |
| GUUCCGUUGGCGUAAUGGUAAUGCGUCUCGCUCCUAAGGAGAAGACUGCGGGUUCGAGUCCCGUCUGGAACG [C22U C30G A65C C66U] | 0.62 |
| GUUCCGUUGGCGUAAUGGUAACGGGUCUCCCUUCUAAGGAGAAGACUGCGGGUUCGAGCCCCGUACGGAACG [C24G C33U U59C] | ≤ 0.5 |
| GUUCCGUUGGCGUAAUGGUAACGUGUCUCCCUCCCAACGAGAAGACUGCGGGUUCGAGUCCCGUACGGAACG [C24U U35C G38C] | 0.677 |
| GUUCCGUCGGCGUAAUGGUAACGCGUCUCCCUCCUAAGGAGAAGACUGCGGGUUCGAGUCCCGUACGCAACG [U8C G68C] | 0.958 |
| GUUCCGUUGGCGAAAUGGUAACGCGUCCCCCUCCUAAGGAGAAGACUGCGGGUUAGAGUCCCGUACGGAACG [U13A U28C C55A] | 0.595 |
| GUUCCAUUGGCGUUAUGGUAACGCGUCUCCCUCCUAAGGAGAAGACUGCGGGUUCGAGUCACGUACGGAACG [G6A A14U C61A] | ≤ 0.5 |
| GUUCCGUUGGCGGAAUGGUAACGCGUCUCCCUCCUAACGAGAAGACUGCGGGUUCGAGUCCCGUACGGAACG [U13G G38C] | 0.757 |
| GUUCCGUUGACGUAAUGGUAACGCGUCUCCCUCCUUAGGAGAAGACUGCGGGUUCGAGUCCCGUACGGAACG [G10A A36U] | 0.596 |
| GUUCCGUUGGCGUAAUGGUAACGCGUCUCCCUCCUAAGGAGAAGAUUGCGGGUUCGAGUCCCGUACGGAGCG [C46U A70G] | 1.05 |
| GUUCUGUUGGCGUACUGAUAACACGUCUCCCUCCCAAGGAGGAGACUGAGGGUUCGAGUCCCGUACGGAACG [C5U A15C G18A G23A U35C A42G C49A] | ≤ 0.5 |
| GUUCCGUUGGGGUAAUGGUAACGCGUCUGCCUCCUAAGGAGAAGACUGCGGGUUCGAGUCCCGUACGGAACG [C11G C29G] | 0.84 |
| GUUCCGUUGGCGUGAUGCUAACGCGUCUCCCUCCUAAGGAGAAGACUGCGGCUUAGAGUCCCGUACGGAACG [A14G G18C G52C C55A] | ≤ 0.5 |
| GUUCCGUUGGCGUAAUGGUAACGCGUCUCCCCCCUAAGGAGAAGACUGCGGCUUCGAGUCCCGUACAGCACG [U32C G52C G67A A69C] | ≤ 0.5 |

| Variant | yeast fitness |
| --- | --- |
| GUUCCGAUGGUGUAAUGGUAAUGCGUCUCCCUCCUAACGAGAAGACUGCGGGUUCGAGUCCCGUACGGAACG [U7A C11U C22U G38C] | ≤ 0.5 |
| GUUCCGUUGGCGUAAUGGUAACACGUCUCCCUCCUAAGGCGAAGACUGCGGGCUCGAGUCCCGUACGGAACG [G23A A40C U53C] | ≤ 0.5 |
| GUUCCGUUGGCGUAAUGGUAACGCGUCUCCCUCCUAAGGAGAAGCUUGCGGGUUCGAGUCCCGCACGGAACG [A45C C46U U64C] | 0.79 |
| GUUCCGUUGGCCUAAUGGUAACGCGUCUCCCUCCUAAGGAGAAGACUCCGGGUUCGAGUCCCGUACGGAACG [G12C G48C] | 0.787 |
| GUUCUGUUGGCGUACUGGUAACGCGUCUCCCACCUAAGGAGAAGACCGCGGGUUCGAGUCCCGUACGGAACG [C5U A15C U32A U47C] | ≤ 0.5 |
| GUUCCGAUGACGUAAUGGUAACGCGUCUCCCUACUCAGGAGAAGACUGCGGGUUCGAGUCCCGUACGGAUCG [U7A G10A C33A A36C A70U] | ≤ 0.5 |
| GUUCCGUUAGCGUAAUGGUAACGCGUCUUCCACCUAAGGAGAUGACUGCGGGUUCGAGUCGCGUCGGGAACG [G9A C29U U32A A43U C61G A65C C66G] | ≤ 0.5 |
| GUUCCGAUGGCGUAAUGGUAACGCGUCUCCCUCCUAAGGAGAAGACCGCGGGUUCGAGUCCCGUACGGAACG [U7A U47C] | 0.785 |
| GUUCCGUUGGCGUUAUGGUAACGCGUCUCCCCCCUAGGGAGAAGACUGUGGGUUCGAGUCCCGUACGGAACG [A14U U32C A37G C49U] | ≤ 0.5 |
| GUUCAGUUGGCAUAAUGGUAACGCGUCUCCCUCCUAAGGAGAAGACUGCGGGUUCGAGUCCCGUACGGAACG [C5A G12A] | 0.788 |
| GUUCCGUUGGCGUAAUGGUAACGCGUCUGGCUCGUAAGGAGAAGACUGCGGGUUCGAGUACCGUACCGAACG [C29G C30G C34G C60A G67C] | ≤ 0.5 |
| GUUCCCUUGACGUAAGGGUAACGUGUCUCCCUCCUAAGGAGAAGACUGCCGGUUUGAGUCCCGUACGGAACG [G6C G10A U16G C24U G50C C55U] | ≤ 0.5 |
| GUCCCGUUGGCGUAAUGGUAACGCGUCUCCCUCCUAAGGAGAAGACUGCGGGUUGGAGUCCCGUACGGAACG [U3C C55G] | 0.619 |
| GUUCCGUUCGCGUAAUGGUUACGCGUCUCCCUCCUAAGGAGAAGACCGCGGGUUCGAGUCCCGUACGGAACG [G9C A20U U47C] | ≤ 0.5 |
| GUUCCGUUGGCGUAAUGGUCACGCGCUUCCCUCCUAAGGAGAAGACUGCGGGUUCGAGUCCCGUACAGAACG [A20C U26C C27U G67A] | ≤ 0.5 |
| GUUCAGUUGGCGUAAUGGUAACGCGUCUCCCUCCUAAGAAGAAGACUGCGGGUUCCAGUCCCGUACGGAACG [C5A G39A G56C] | ≤ 0.5 |
| GUUCCGUUGGCGUAAUGGUAACGCGUCUCACUCCUAAGGAGACGACUGCGGGUUCGAGUCCCGUGCGGAACG [C30A A43C A65G] | 0.97 |
| GUUCUGUUGGCGUAAUGGUAACGCGUCUCCCUCCUUAGGAGAAGACUGCGGGUUCGAGUCCCGUACGGAACG [C5U A36U] | 0.632 |
